KCC2 mod: KCC2 cotransporter modulators, thallium flux, primary screen, cell-based, HEK293 KCC2, FluoZin-2 fluorescence, MLSMR; Solute carrier family 12 member 5 (Homo sapiens), Q9H2X9; KCC2 cells, thallium flux FluoZin-2 fluorescence; B-score of Tl+ flux slope (higher = more flux/activation; lower = inhibition) at 10 µM; 2.2% of 190,000 active;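 active = thallium flux slope and its plate-corrected score both differing from the plate sample mean at a set confidence after two filtering rounds, in either direction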;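 also: slope of fluorescence scaled to starting intensity during 10 to 20 s after thallium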
Target sequence (Q9H2X9 whole entry, looked up): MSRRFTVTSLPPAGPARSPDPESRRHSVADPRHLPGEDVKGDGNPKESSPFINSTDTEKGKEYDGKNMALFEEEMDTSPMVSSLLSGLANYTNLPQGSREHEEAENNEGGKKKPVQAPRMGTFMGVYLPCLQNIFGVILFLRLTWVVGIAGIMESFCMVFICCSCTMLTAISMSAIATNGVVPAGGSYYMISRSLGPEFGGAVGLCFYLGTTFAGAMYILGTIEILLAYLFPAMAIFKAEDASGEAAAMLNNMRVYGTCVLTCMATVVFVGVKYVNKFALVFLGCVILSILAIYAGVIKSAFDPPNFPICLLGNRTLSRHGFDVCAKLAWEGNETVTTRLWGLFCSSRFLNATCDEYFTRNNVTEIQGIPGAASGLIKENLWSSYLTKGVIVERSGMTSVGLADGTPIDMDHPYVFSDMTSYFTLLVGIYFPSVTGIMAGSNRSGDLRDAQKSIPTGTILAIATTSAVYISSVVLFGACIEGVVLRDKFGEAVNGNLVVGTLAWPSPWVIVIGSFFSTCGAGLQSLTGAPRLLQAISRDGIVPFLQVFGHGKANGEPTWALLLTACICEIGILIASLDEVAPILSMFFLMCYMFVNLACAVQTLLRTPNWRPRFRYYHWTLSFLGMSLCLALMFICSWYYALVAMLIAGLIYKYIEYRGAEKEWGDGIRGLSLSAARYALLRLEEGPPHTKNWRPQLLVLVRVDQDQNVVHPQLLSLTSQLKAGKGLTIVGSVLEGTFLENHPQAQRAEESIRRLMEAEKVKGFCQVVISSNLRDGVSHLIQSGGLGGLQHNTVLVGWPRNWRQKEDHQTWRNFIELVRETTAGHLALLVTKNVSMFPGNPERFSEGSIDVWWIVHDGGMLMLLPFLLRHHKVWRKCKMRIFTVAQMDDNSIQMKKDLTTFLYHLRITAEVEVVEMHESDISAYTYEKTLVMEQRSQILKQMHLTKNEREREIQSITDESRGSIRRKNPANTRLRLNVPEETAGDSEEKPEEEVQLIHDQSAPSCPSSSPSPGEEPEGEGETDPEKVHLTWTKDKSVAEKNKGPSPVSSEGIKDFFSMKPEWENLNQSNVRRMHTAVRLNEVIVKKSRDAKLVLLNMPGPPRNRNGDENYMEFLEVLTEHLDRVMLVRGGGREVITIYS
WT yeast gro inh: growth inhibition of WT strain, primary screen, mitochondrial fusion inhibitor project, WT and mutant strains, chemical genetic. mitochondrial fusion phenotypic screen. inhibition, % at 10 µM. 2.1% of 190,000 active. AID 1362, 2008; in the data active = inhibition above about 58%; tested in S. cerevisiae
Diaphorase inh: diaphorase inhibitors and chemical oxidizers, primary screen, counter-screen for diaphorase-coupled primary assays, biochemical, uHTS, resorufin fluorescence | diaphorase resazurin-to-resorufin fluorescence, NADH, 16 min; bacterial (C. kluyveri) enzyme, not human | inhibition, % at 20 µM | 0.69% of 190,000 active | AID 1217, 2008;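 active = primary screen inhibition at 20 µM above a set limit, cut at about 50% in these data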;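 also: plate controls were DMSO with full reaction for no effect and wells lacking NADH for full effect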
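Benchmarks: positive control wells lacking NADH, neutral wells with DMSO only. System: bacterial diaphorase enzyme (C. kluyveri). Input: 0.14 U/mL diaphorase, enzyme working solution. Detection: resorufin fluorescence, excitation 544 nm, emission 590 nm. Times: 16-min room-temperature incubation before reading.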
ROMK primary: ROMK potassium channel modulators, primary screen, cell-based, thallium flux, MLSMR library | ATP-sensitive inward rectifier potassium channel 1 (Homo sapiens), P48048 | Tet-inducible ROMK, thallium flux fluorescence; actives lie on both sides | B-score at 10 µM | 2% of 130,000 active | AID 1918, 2009;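 active = signal ratio slope over the read window, or its plate-corrected B-score, at least 3 SD from the plate mean, either direction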;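 also: B-score of the F/F0 ratio slope over 7 to 12 s after thallium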
Diaphorase act: compounds boosting diaphorase resazurin reduction – biochemical, uHTS, resorufin fluorescence, counter-screen for diaphorase-coupled primary assays, primary screen; Diaphorase/resazurin coupled assay, 16 min; stronger effect = higher value; 1 = vehicle wells, 0 = NADH-free wells; activation factor at 20 µM; 0.005% of 190,000 active;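 active = diaphorase activity raised at least twofold by the compound at 20 µM; inactive = activation factor below 2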
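Material: purified diaphorase enzyme from Clostridium kluyveri; Also added: 0.114 mM NADH and 0.1 mM resazurin, final amounts; Doses: single compound dose of 20 µM, 1% DMSO final; Times: 16 min enzyme reaction, ambient temperature; Detection: resorufin fluorescence, excitation 544 nm, emission 590 nm; Measure: increased resorufin signal from activators or reducing compounds.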
L major viab: Leishmania major promastigote growth inhibition, primary screen; Leishmania major promastigotes, resazurin fluorescence viability; 9% of 200,000 active; AID 1063, 2008; inhibition, % at 10 µM; in the data active = inhibition above about 50%;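 also: promastigotes grown with compound for 44 hours at 28 °C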
* hit, by the source's call; i = inactive; . = no result shown. Sampled rows, rich in hits. Any-hit rate of the full collection: about 12%.

SMILES	KCC2 mod	WT yeast gro inh	Diaphorase inh	ROMK primary	Diaphorase act	L major viab
Cc1cc(Cl)ccc1OC(C)C(=O)N1CCCN(C(=O)C(C)Oc2ccc(Cl)cc2C)CC1 (configuration not stated)	-1.6	60*	13	-0.62	0.9	99*
NC(=S)n1[nH]c(-c2ccc([N+](=O)[O-])cc2)c(N=Nc2cccc(Cl)c2)c1=O	5.8*	75*	51*	-0.53	0.5	47
Cc1ncsc1CCOC(=O)C12CC3CC(CC(C3)C1)C2	.	3	24	0.098	0.8	-5
O=c1[nH]c2ccc(N=Cc3c(O)ccc4cc(Br)ccc34)cc2[nH]1	0.49	-4	55*	-0.6	0.4	-7
Cc1c(NS(=O)(=O)c2cc(NC(=O)CCN3CCCC(C)C3)ccc2Cl)c(=O)n(-c2ccccc2)n1C (configuration not stated)	1.8	5	10	0.48	0.9	-7
CC1CC(C)CN(C(=O)c2cc3cc(Br)cc(Br)c3o2)C1 (configuration not stated)	0.35	78*	15	0.012	0.9	90*
COc1ccc(-c2c[n+]3c(n2-c2ccc(C)cc2)CCCCC3)cc1	1.1	.	.	.	.	.
CN1/C(=C/c2cc[n+](C)c3ccccc23)C=Cc2ccccc21	-1.3	91*	28	0.69	0.7	101*
Cc1nn(CC(=O)Nc2ccc3c(c2)nc2n3CCN(C3CCCCC3)C2)c(=O)c2ccccc12	0.041	8	10	-1.7	0.9	72*
CCCC(=O)NC(NC(=S)Nc1ccc(S(N)(=O)=O)cc1)C(Cl)(Cl)Cl (configuration not stated)	0.087	-14	6	.	0.9	-6
Cc1ccc(C2=NN(C(=S)Nc3ccccc3)C(c3ccco3)C2)cc1 (configuration not stated)	0.081	17	25	0.8	0.8	56*
C/C(=N/NC(=O)CC1N=C(Cc2ccccc2)NNC1=O)c1cccnc1 (configuration not stated)	1	-9	15	0.2	0.9	-4
CCOC(=O)c1c(C)oc2ccc(OC(=O)c3cccs3)cc12	-0.52	68*	16	-0.024	0.8	-5
O=C(NC(=S)NCc1cccnc1)c1cccc2ccccc12	0.78	-14	16	-0.18	0.8	-4
O=C(O)c1ccccc1SC1CC(=O)N(c2ccccc2)C1=O (configuration not stated)	0.32	-2	7	0.032	0.9	51*
CCNS(=O)(=O)c1ccc2nc(NC(=O)/C=C/c3cc(OC)c(OC)c(OC)c3)sc2c1	0.1	-12	1	0.019	1	52*
Nc1ncnc(Nc2ccc(F)cc2)n1	-0.82	-7	15	.	0.8	57*
O=S(=O)(NC1c2cccc3cccc(c23)C1Sc1ncccn1)c1ccc(Cl)cc1 (configuration not stated)	-0.62	28	23	-0.24	0.8	83*
COc1ccccc1/C=C/C(=O)c1ccccc1	-1	.	.	.	.	.
COc1ccccc1C(=O)/C=C/c1ccc(N2CCCCC2)c([N+](=O)[O-])c1	-0.25	-1	8	.	0.9	98*
COc1cc(/C=C2\NC(=S)N(C)C2=O)ccc1O	-1.2	12	-4	-1.2	1	5
CCCC(C(=O)Nc1nccs1)c1ccccc1 (configuration not stated)	-0.98	17	5	.	0.9	-3
Cn1c(=O)c2c(nc(-n3ccnc3)n2Cc2ccc(Cl)cc2Cl)n(C)c1=O	.	-6	18	-0.86	0.8	84*
O=S(=O)(c1ccccc1)N1CCN=C1SCc1ccc(Cl)cc1	-0.99	46	29	.	0.7	100*
COC(=O)C(N)Cc1ccc(O)c(O)c1 (configuration not stated)	0.15	-6	43	1.2	0.6	-4
SMILES	KCC2 mod	WT yeast gro inh	Diaphorase inh	ROMK primary	Diaphorase act	L major viab
CCCn1c(NC(=O)C2CCN(S(=O)(=O)c3cccs3)CC2)nc2ccccc21	.	36	-4	.	1	97*
COc1cc(OC)cc(-c2n[nH]c(=S)n2-c2cc(OC)ccc2OC)c1	.	-2	22	2.8	0.8	100*
COc1ccccc1NC(=O)N1c2ccccc2NC(=O)CC1C (configuration not stated)	0.58	.	.	.	.	.
CC(=O)Nc1cccc(C(=O)N/N=C/c2ccc(F)cc2)c1	0.14	6	0	-1.9	1	10
O=C(Nc1ccncc1)c1cccs1	.	10	-5	1.4	1.1	59*
CC(C)NC(=O)NC(=O)COC(=O)/C=C/c1ccccc1[N+](=O)[O-]	-1.5	-7	26	-0.49	0.7	-2
CC(C)[C@H](NC(=O)c1ccco1)C(=O)OCC(=O)Nc1ccccc1OC(F)F	.	-36	7	0.025	0.9	-3
CCOC(=O)c1cnc(-n2nc(C)cc2C)nc1NNc1cc(-c2ccccc2)nc(C)n1	0.7	-3	-2	0.17	1	100*
Cc1ccc(N2CC(C(=O)OCc3ccccc3)CC2=O)cc1 (configuration not stated)	-4.3*	17	18	-0.96	0.8	-9
N#Cc1c(NC(=O)c2cccc(S(=O)(=O)Nc3ccc(C(=O)O)cc3)c2)sc2c1CCCC2	-2.9	.	.	.	.	.
O=C(NCc1nnc(SCC(=O)N2CCOCC2)o1)c1ccccc1F	1.4	-1	7	0.21	0.9	-7
Cc1ccccc1NC(=S)N(Cc1cccnc1)Cc1ccco1	-0.0054	-8	5	0.0036	0.9	97*
Nc1cc(-c2cccc(Br)c2)nn1Cc1ccccc1	-2	10	23	-1	0.8	3
N#Cc1nc(COc2ccc(Cl)cc2)oc1NCc1ccc2c(c1)OCO2	.	22	12	0.35	0.9	75*
CCN1C(=O)c2cccc3c(S(=O)(=O)NCc4ccco4)ccc1c23	-0.14	-4	29	-0.54	0.7	43
Cc1ccccc1OCC1Cc2c(nc(N)c(C#N)c2N)O1 (configuration not stated)	.	-1	8	.	0.9	1
OC1CCCN(Cc2c3ccccc3cc3ccccc23)C1 (configuration not stated)	-0.74	11	22	0.41	0.8	78*
COc1ccc(C2=NN(C(=S)Nc3ccccc3)C(c3ccccc3)C2)cc1 (configuration not stated)	0.033	41	15	0.036	0.9	96*
S=C(Nc1ccccc1Cl)N1CCOCC1	-0.59	-5	9	0.56	0.9	-8
COc1ccc(C2CC(=O)C3=C(C2)Nc2ccccc2NC3c2coc3ccccc3c2=O)cc1OC (configuration not stated)	0.33	-15	18	0.97	0.8	93*
NS(=O)(=O)c1ccc(CCNC(=O)/C=C/c2cccc([N+](=O)[O-])c2)cc1	-0.13	6	7	-0.098	0.9	-2

Screens from PubChem.
